Assay results collected from several papers.
Each line is one published result; the experiments were not run side by side.
PSMB6/PSMB5/PSMB7: PSMB6/PSMB5/PSMB7 (Homo sapiens, UniProt P28072+P28074+Q99436)
NTRK3: NT-3 growth factor receptor (NTRK3, Homo sapiens, UniProt Q16288)

SMILES	target	effect on	action	method	cell line	concentration	inhibition
COC(=O)[C@@]12Oc3c(c(O)cc4c3[C@@H]3C=C[C@]5(C4)C(=C(O)c4c(O)cc(C)cc4[C@@H]5OC(C)=O)C3=O)C(O)=C1C(=O)C=C[C@@H]2O	PSMB6/PSMB5/PSMB7	enzyme activity in cells	inhibitor	–	MCF7	20 µg/mL	13%
OCc1cc(C(O)CNCCCCCCOCCCCc2ccccc2)ccc1O (centres unmarked)	C-X-C chemokine receptor type 4 (CXCR4, Homo sapiens, UniProt P61073)	calcium signal	antagonist	–	U87.CD4.CXCR4	20 µM	15%
CCN(CC)CCNC(=O)c1c(C)[nH]c(/C=C2\C(=O)Nc3ccc(F)cc32)c1C	Dual specificity mitogen-activated protein kinase kinase 7 (MAP2K7, Homo sapiens, UniProt O14733)	enzyme activity	inhibitor	–	–	0.3 µM	11%
CC1=C(/C=C/C(C)=C/C=C/C(C)=C/CO)C(C)(C)CCC1	Prothrombin (Rattus norvegicus, UniProt P18292)	enzyme activity	inhibitor	–	–	200 µg/mL	46%
COC(=O)c1c(O)ccc(O)c1C(=O)c1c(O)cc2c(c1O)[C@@H]1C=C[C@@]3(C2)[C@@H](OC(C)=O)c2cc(C)cc(O)c2C(=O)C3(O)C1=O (some centres unmarked)	PSMB6/PSMB5/PSMB7	enzyme activity in cells	inhibitor	–	MCF7	20 µg/mL	67%
CCN(c1cc(C#CCN2CCOCC2)cc(C(=O)NCc2c(C)cc(C)[nH]c2=O)c1C)[C@H]1CC[C@H](N(C)CCOC)CC1	Histone-lysine N-methyltransferase SMYD3 (SMYD3, Homo sapiens, UniProt Q9H7B4)	enzyme activity	inhibitor	–	–	1 µM	13%
COc1ccc(C(N)=O)cc1NC(=O)c1cccc(-c2cnc3[nH]c(=O)n(C)c3c2)c1	Poly [ADP-ribose] polymerase tankyrase-1 (TNKS, Homo sapiens, UniProt O95271)	enzyme activity	inhibitor	–	–	0.1 µM	0%
O=C(Nc1ccc(OC(F)(F)F)cc1)Nc1cccc(C(=O)Nc2ccc3[nH]ncc3c2)c1	NTRK3	enzyme activity	inhibitor	FRET	–	1 µM	17.3%
CN(C)C1CCN(CC#Cc2nn(C3CCCC3)c3nc(NCc4ccccc4)ncc23)C1 (centres unmarked)	RAC-alpha serine/threonine-protein kinase (AKT1, Homo sapiens, UniProt P31749)	enzyme activity	inhibitor	FRET	–	1 µM	5%
O=C(Nc1ccc(C(F)(F)F)cc1)Nc1cccc(C(=O)Nc2ccc3[nH]ncc3c2)c1	NTRK3	enzyme activity	inhibitor	FRET	–	1 µM	13.5%
CC(=O)c1nn(CC(=O)N2C[C@H](F)C[C@H]2C(=O)Nc2cccc(Br)n2)c2ccc(-c3cnc(C)nc3)cc12	Dipeptidyl peptidase 4 (DPP4, Homo sapiens, UniProt P27487)	enzyme activity	inhibitor	–	–	10 µM	-1%
